MC4R antag cAMP: antagonists of human melanocortin 4 receptor (MC4R) | P32245 | MC4R-expressing cells, MTII-stimulated cAMP, LANCE TR-FRET | inhibition, % at 6.5 µM | 360,000 tested, 0.48% active | AID 540295;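 active means inhibition above its plate's cutoff, the mean of tested wells on that plate plus 3 SD, cut at about 29% in these data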
Target sequence (P32245 whole entry, looked up): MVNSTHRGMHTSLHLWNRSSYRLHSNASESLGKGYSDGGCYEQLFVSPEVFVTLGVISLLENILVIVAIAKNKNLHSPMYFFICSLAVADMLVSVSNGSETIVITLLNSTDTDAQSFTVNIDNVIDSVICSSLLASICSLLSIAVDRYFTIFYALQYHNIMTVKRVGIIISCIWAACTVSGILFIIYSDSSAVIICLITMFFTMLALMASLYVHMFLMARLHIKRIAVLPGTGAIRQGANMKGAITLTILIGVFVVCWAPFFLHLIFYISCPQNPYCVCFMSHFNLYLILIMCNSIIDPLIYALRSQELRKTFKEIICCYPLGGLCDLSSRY
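Material: U2OS-MC4R stable cell line | Reagent: Melanotan II challenge after compound preincubation | Doses: One concentration, 6.5 µM nominal | Incubation: 30-min compound preincubation, 1-h Melanotan II challenge, 1-h detection, room temperature | Signal: TR-FRET cAMP assay | Replicates: One well per compound, no replicates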
NTR1 agonist: NTR1 (human) agonism; P30989; NTR1-U2OS beta-arrestin-GFP spot imaging, agonist mode; activation, % at 20 µM; 330,000 tested, 0.17% active; AID 493036;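 active means activation at or above 40% of the spot to cytoplasm intensity ratio, with at least 20 cells analyzed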
Tb MetRS inh: Trypanosoma brucei MetRS inhibition; purified T. brucei MetRS, ATP depletion, Kinase-Glo luminescence; 360,000 tested, 0.4% active; AID 624268; inhibition, % at 11.9 µM;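 active means inhibition above a per-plate cutoff of the control wells' mean inhibition plus 3 SD, cut at about 5.5% in these data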
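Test system – parasite MetRS enzyme · Reagent – substrates ATP, L-methionine and bulk Escherichia coli tRNA · Doses – 11.9 µM compound single dose, 0.9% DMSO · Times – 15 min enzyme-compound preincubation, 2 h reaction, 10 min detection, 25 °C · Signal – Kinase-Glo luminescence, ATP depletion format · Controls – DMSO-only wells as low control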
H9c2 TAG inh: inhibitors of triacylglycerol accumulation. AID 651582. inhibition, % at 12.5 µM. 230,000 tested, 0.66% active. H9c2 cells, Nile Red lipid (TAG) fluorescence; cells loaded with 200 µM oleic acid;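 active means pattern-corrected inhibition of lipid staining of at least 50% with the nuclear-stain viability signal not falling by more than 50%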
aDG glyco up: increases alpha dystroglycan glycosylation. 360,000 tested, 0.22% active. activation, % at 10 µM. Pro5-aDG cells, alpha-DG glycosylation AlphaScreen (IIH6); 0% Pro5, 100% B10-LARGE cell signal. AID 624168;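 active means activation of at least 8% versus controls, or a plate z-score of at least 8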;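 further: Pro5 are CHO cells carrying HIG-tagged alpha-DG that lacks glycosylation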
MC4R ag barr: human MC4R agonism via beta-arrestin; U2OS MC4R beta-arrestin complementation, luminescence; percent of melanotan II response, DMSO zero; P32245; AID 540308; activation, % at 8.9 µM; 360,000 tested, 0.98% active;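 active means activation above a per-plate cutoff, the mean activation of sample wells on that plate plus 3 SD, cut at about 8% in these data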
cAMP nonselect: U2OS forskolin cAMP inhibition counter-screen. inhibition, % at 6.5 µM. 1,600 tested, 26% active. AID 602193. shares compounds with MC4R antag cAMP. parental U2OS, LANCE TR-FRET;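 active means mean inhibition over triplicates above the low-control well mean plus 3 SD, set per campaign, cut at about 13% in these data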;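 further: signal is single emission at 671 nm which falls as cellular cAMP rises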
MC4R antag conf: human MC4R cAMP antagonism confirmation; shares compounds with MC4R antag cAMP; MC4R-expressing cells, MTII-stimulated cAMP, TR-FRET; inhibition, % at 6.5 µM; 1,600 tested, 27% active; AID 602195; in the data active means inhibition above about 29%
Each line names hits and unclear results; the compound was inactive in the other large screens (follow-up assays come after a bar, where shown). Only some compounds are listed: those with a hit (about 2.4% of all), similar ones and a draw of the others.

Cc1ccc(C)n1-c1ccc(-c2nnc3n2CCCCC3)s1	MC4R antag cAMP 39 (no result: H9c2 TAG inh) | cAMP nonselect 17 | MC4R antag conf 33
CSCCC(Nc1ncnc2ccc(Br)cc12)C(=O)O (centres undefined)	MC4R antag cAMP 31 (no result: H9c2 TAG inh) | cAMP nonselect inactive | MC4R antag conf inactive
O=C(NCc1cccnc1)c1cc(C2CCCCN2S(=O)(=O)c2cccc3cccnc23)on1 (centres undefined)	none (no result: NTR1 agonist)
COc1cc(Cl)ccc1OC1(C)CCN(Cc2c(F)cccc2F)C1 (centres undefined)	none (no result: NTR1 agonist)
CCOC(=O)/C=C/C(=O)Nc1ccc(Oc2ccccc2)cc1	MC4R antag cAMP 45.7 | cAMP nonselect 28.4 | MC4R antag conf 53.1
CCOC(=O)N1CCN(C(=O)c2cc3c(-c4cccc(OC)c4)nn(C)c3s2)CC1	MC4R antag cAMP 30 (no result: H9c2 TAG inh) | cAMP nonselect inactive | MC4R antag conf inactive
CCOc1ccccc1NC(=O)COC(=O)CNS(=O)(=O)c1ccc(C)cc1	MC4R antag cAMP 31 (no result: H9c2 TAG inh) | cAMP nonselect 17 | MC4R antag conf 35
Cc1nc(C(=O)N2CCc3c([nH]c4ccccc34)C2c2ccccn2)cs1 (centres undefined)	none
COc1ccc(S(=O)(=O)NNC(=O)C(=O)NNc2ccccn2)cc1	MC4R antag cAMP 31 | cAMP nonselect inactive | MC4R antag conf inactive
Cc1cccc(N2CC(C(=O)Nc3ccc(S(=O)(=O)N4CCOCC4)cc3)CC2=O)c1 (centres undefined)	MC4R antag cAMP 30 | cAMP nonselect inactive | MC4R antag conf inactive
Cc1cc(NC(=O)/C(C#N)=C/c2ccc(-c3ccc(SC(F)F)cc3)o2)n(-c2ccccc2)n1	MC4R antag cAMP 36 (no result: H9c2 TAG inh) | cAMP nonselect inactive | MC4R antag conf inactive
CCOC(=O)C1=CCN(S(=O)(=O)c2ccccc2[N+](=O)[O-])C1c1ccc(C)cc1 (centres undefined)	none (no result: MC4R antag cAMP, NTR1 agonist, H9c2 TAG inh, MC4R ag barr)
COc1ccc2c(c1)C(=O)O[C@@H](c1ccccc1)C[C@@H](O)C(=O)CC2	none (no result: MC4R antag cAMP, NTR1 agonist, H9c2 TAG inh, MC4R ag barr)
COc1ccccc1/C=N/Nc1cc(C)nc2ccc(C)cc12	none (no result: H9c2 TAG inh)
CC(C)Cn1c(N)c(C(=O)COC(=O)c2ccc([N+](=O)[O-])o2)c(=O)n(C)c1=O	MC4R antag cAMP 35 | cAMP nonselect inactive | MC4R antag conf inactive
O=C(COc1ccc(Cl)cc1Cl)N/N=C/CCc1ccccc1	none (no result: H9c2 TAG inh)
COc1ccc([C@@H]2CC(=O)[C@@H]3CN(S(=O)(=O)c4ccc(C)cc4)[C@H](c4cccc(Cl)c4)C[C@@H]3N2S(=O)(=O)c2ccccc2)cc1	none (no result: MC4R antag cAMP, NTR1 agonist, H9c2 TAG inh, MC4R ag barr)
CC1CC(C)CN(C(=O)Nc2ccc(Br)cc2)C1 (centres undefined)	MC4R antag cAMP 30 | cAMP nonselect inactive | MC4R antag conf inactive
COC(=O)c1cc2ccc(OC)cc2c2cc(OC)c(OC)cc12	MC4R antag cAMP 34 | cAMP nonselect inactive | MC4R antag conf inactive
Cc1nc2ccc(C(=O)N3c4ccccc4N=C(c4ccc5c(c4)OCO5)C3C(=O)NCc3ccccc3)cc2[nH]1 (centres undefined)	none (no result: MC4R antag cAMP, NTR1 agonist, H9c2 TAG inh, MC4R ag barr)
Cc1ccc(S(=O)(=O)NCC(=O)OCc2nnc(-c3ccccc3)o2)cc1C	MC4R antag cAMP 29 (no result: H9c2 TAG inh) | cAMP nonselect 20 | MC4R antag conf 41
COC(=O)c1ccc(C(=O)OC)c(NC(=O)C2CCCO2)c1 (centres undefined)	none
COc1ccc(S(=O)(=O)N(C)C)cc1NC(=O)COC(=O)c1nn(C)c(=O)c2ccccc12	MC4R antag cAMP 34 | cAMP nonselect inactive | MC4R antag conf inactive
COc1ccc(-c2cc(NC=O)c3ncc(-c4ccc(OC)c(OC)c4)n3c2)cc1OC	none (no result: NTR1 agonist)
CCOC(=O)C1(C)CCN1C(=O)c1cccs1 (centres undefined)	none (no result: NTR1 agonist)
O=C(NCCN1CCC(n2c(=O)[nH]c3ccccc32)CC1)c1ccccc1C(F)(F)F	none (no result: MC4R antag cAMP, NTR1 agonist, H9c2 TAG inh, MC4R ag barr)
C=C1CC2(CC(c3ccccc3)OC(c3ccccc3)C2)OC1=O (centres undefined)	MC4R antag cAMP 34 (no result: NTR1 agonist) | cAMP nonselect 21 | MC4R antag conf 46
O=C(NCCN1CCC(n2c(=O)[nH]c3ccccc32)CC1)c1c(F)cccc1F	none (no result: MC4R antag cAMP, NTR1 agonist, H9c2 TAG inh, MC4R ag barr)
COc1ccc(-c2cc3nc(-c4ccccc4)cc(N4CCN(C(C)=O)CC4)n3n2)cc1	none (no result: NTR1 agonist)
C[C@@H]1CN(Cc2nc(Cc3ccccc3F)no2)C[C@H](C)O1	MC4R antag cAMP 33 (no result: H9c2 TAG inh) | cAMP nonselect inactive | MC4R antag conf inactive
O=C1NC[C@H](CCCCN2CCN(CCc3ccc(O)cc3)C(=O)C2=O)N(CCc2ccc(O)cc2)C1=O	none (no result: MC4R antag cAMP, NTR1 agonist, H9c2 TAG inh, MC4R ag barr)
